Laboratory results from ChEMBL document CHEMBL3813653, “Disulfides with Anti-inflammatory Activity from the Brown Alga Dictyopteris membranacea” (J Nat Prod, 2016).
The source made the active and inactive calls. No cut-off for these calls is given here.

Assays:
RAW264.7 [1] = assay: Antiinflammatory activity in mouse RAW264.7 cells assessed as inhibition of LPS-induced nitric oxide production preincubated for 1 hr followed by LPS stimulation for 48 hrs by Griess assay; type: functional, cell-based
Summary of the method: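 Macrophage line RAW 264.7 pretreated 1 h with a range of concentrations (vehicle Carbowax 400, 0.1% v/v final), then given 100 ng/mL LPS for 48 h. Supernatant nitrite read by Griess reaction at 540 nm using a nitrite standard curve. NO normalized to Carbowax-only cells (100%); IC50 is the concentration giving 50% inhibition; four replicates, mean ± SD.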

RAW264.7 [2] = assay: Cytotoxicity against mouse RAW264.7 cells assessed as cell growth inhibition after 48 hrs by MTT assay; type: cell-based; details: raw264.7, 48 h
Summary of the method: (§1)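 RAW 264.7 cells seeded, cultured overnight, and the seeded cell number measured before treatment as control. Cells exposed to various concentrations for 48 h, then MTT at 0.5 mg/mL […]. Cells lysed in 2-propanol with 0.4% HCl; absorbance read at 610 nm. OD normalized to control; one-way ANOVA.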

RAW264.7 [3] = assay: Cytostatic activity against mouse RAW264.7 cells assessed as cell growth inhibition after 48 hrs by MTT assay; type: cell-based; details: raw264.7, 48 h; summary of the method: as §1
Staphylococcus aureus [4] = assay: Antibacterial activity against Staphylococcus aureus EMRSA-15 after 18 hrs by serial dilution method; type: functional, organism-based
Summary of the method: (§2)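 Strains grown on nutrient agar for 24 h at 37 °C. Compounds dissolved in DMSO and diluted in Mueller–Hinton broth to a 512 μg/mL starting concentration, then serially diluted in MHB with 10 mg/L Mg2+ and 20 mg/L Ca2+. Final inoculum 5 × 10^5 cfu/mL; 18 h, 37 °C. MIC is the lowest concentration with no growth, confirmed by MTT colour change. DMSO at most 3.125% v/v; triplicate.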

RAW264.7 [5] = assay: Antiinflammatory activity in mouse RAW264.7 cells assessed as inhibition of LPS-induced nitric oxide production at 10 ug/ml preincubated for 1 hr followed by LPS stimulation for 48 hrs by Griess assay; type: functional, cell-based
Summary of the method: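 RAW 264.7 mouse macrophages in DMEM with 10% heat-inactivated FBS at 37 °C, 5% CO2. Compounds fixed at 10 μg/mL in Carbowax 400 (0.1% v/v final), added 1 h before 100 ng/mL LPS for 48 h. Nitrite in the supernatant measured by Griess reaction (540 nm) against a sodium nitrite standard curve. Controls: 0.1% Carbowax only.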

Staphylococcus aureus [6] = assay: Antibacterial activity against Staphylococcus aureus SA1199B after 18 hrs by serial dilution method; type: functional, organism-based; summary of the method: as §2
Escherichia coli = assay: Antibacterial activity against Escherichia coli NCTC 10418 after 18 hrs by serial dilution method; type: functional, organism-based; summary of the method: as §2
RAW264.7 [7] = assay: Antiinflammatory activity in mouse RAW264.7 cells assessed as inhibition of LPS-induced nitric oxide production treated 1 hr before LPS challenge measured after 48 hrs by Griess reaction

IC50 (RAW264.7 [1]) [µM]	IC50 (RAW264.7 [7]) [µM]	SMILES	GI (RAW264.7 [2]) [µM]	growth inhibition (GI) (RAW264.7 [3])	Activity (Staphylococcus aureus [4])	inhibition (RAW264.7 [5])	Activity (Staphylococcus aureus [6])	Activity (Escherichia coli)
3.8	–	CCCCCCCCC(=O)CCSSCCC(=O)CC(CCCCCC)SC (configuration not stated)	> 45	Toxic	inactive	Active	inactive	inactive
–	–	CCCCCCCCC(=O)CCSSCCC(=O)CCCCCCCC	–	–	inactive	–	inactive	inactive
–	–	CCCCCC/C=C/C(=O)CCSSCCC(=O)CCCCCCCC	–	–	inactive	–	inactive	inactive
–	2.2	C=C([C@H]1CC[C@@](C)(O)[C@@H](Br)C1)[C@H]1[C@H](O)[C@@H]2[C@@H](CC[C@@]2(C)O)C1(C)C	–	–	–	–	–	–
–	–	CCCCCC/C=C/C(=O)CCSSCCC(=O)CC(CCCCCC)SC (configuration not stated)	–	–	inactive	–	inactive	inactive
–	–	CCCCCC/C=C/C(=O)CCSSCCC(=O)/C=C/CCCCCC	–	–	inactive	–	inactive	inactive
14.2	–	CCCCCCC1CC(=O)CCSS1 (configuration not stated)	> 85	Toxic	inactive	Active	inactive	inactive
